Screens from PubChem BioAssay.
CSN inh: blocks human CSN-mediated cullin deneddylation. Q92905. Purified CSN, SCF-Nedd8-OG deneddylation, fluorescence polarization. inhibition, % at 12.5 µM. 360,000 tested, 0.38% active. AID 651999;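 active means pattern-corrected inhibition above about 35%, with an unprinted fluorescence ratio check between 0.5 and 1.5, limit read from the data, passing the limit was not always enough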;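 further: 0% = enzyme with substrate and 100% = substrate without enzyme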
Target sequence (Q92905 whole entry, looked up, one chain of several): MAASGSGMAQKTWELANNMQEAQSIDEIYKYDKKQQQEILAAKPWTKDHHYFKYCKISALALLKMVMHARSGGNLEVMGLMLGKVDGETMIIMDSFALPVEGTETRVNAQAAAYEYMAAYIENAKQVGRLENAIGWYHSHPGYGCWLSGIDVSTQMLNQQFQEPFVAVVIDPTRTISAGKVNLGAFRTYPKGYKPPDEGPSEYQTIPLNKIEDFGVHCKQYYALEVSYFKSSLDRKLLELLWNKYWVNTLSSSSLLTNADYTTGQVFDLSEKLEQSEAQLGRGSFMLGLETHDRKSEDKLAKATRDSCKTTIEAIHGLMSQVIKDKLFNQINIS
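Assay system: purified human Csn5 enzyme expressed in HEK293T cells; measure: % inhibition; also added: SCFSkp2-Nedd8OG substrate at 10 nM final; technique: fluorescence polarization; times: reaction 90 min, room temperature; medium: Tris buffer pH 7.5, NaCl, DTT, Tween-20, trehalose, ovalbumin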
TPT1 inhibitor: blocks Candida albicans tRNA 2'-phosphotransferase; recombinant caTPT1, FP RNA substrate dephosphorylation; AID 1962; inhibition, % at 5 µM; 300,000 tested, 0.81% active;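 active means inhibition above the mean of all tested compounds plus 3 SD, set per screening campaign, cut at about 24% in these data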;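 further: plate controls were DMSO alone for no effect and ferristatin control at 100 nM for full effect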
PKA-R1A activ: activators of PKA-R1A complex | 340,000 tested, 0.083% active | activation, % at 11.4 µM | P00514+P68181 | PKA-R1A dissociation, Cy5-IP20 fluorescence polarization; scaled: DMSO 0%, 113 µM cGMP 100%;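 active means percent activation above the mean of all tested compounds plus 3 SD, cut at about 19% in these data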;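 further: higher means more PKAc released from R1A so a rise in polarization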
Rpn11 block: inhibitors of human proteasome Rpn11 | O00487 | human 26S proteasome, Ub4-pepOG fluorescence polarization; 20S core pre-blocked with epoxomicin | calls only at 20 µM | 360,000 tested, 0.59% active;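 active means inhibition at 20 µM, scaled to each plate's controls, above about 33%, limit read from the data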
PKA-R2B activ: PKA-R2B complex activation | PKA-R2B holoenzyme dissociation, Cy5-IP20 fluorescence polarization; R2B truncated from residue 108, S112A mutant; 0% DMSO only, 100% 113 µM cGMP | activation, % at 11.4 µM | 340,000 tested, 0.079% active | AID 504700;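 active means activation above a cutoff set at the mean over all compounds plus 3 SD, cut at about 18% in these data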;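 further: higher means more holoenzyme dissociation and a rise in polarization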
HNF4A DNA FP: change in binding of human HNF4 alpha to DNA. activity change, % at 10 µM. P41235. AID 1224865. 360,000 tested, 0.3% active. HNF4a-FITC DNA binding, fluorescence polarization, 1 h; in the data active means activity change above about 30%, passing the limit was not always enough
TPT1 inh confirm: TPT1 (C. albicans) inhibition, confirmation; recombinant caTPT1, fluorescence polarization, RNase T1 coupled; shares compounds with TPT1 inhibitor; AID 2149; 2,400 tested, 74% active; inhibition, % at 5 µM;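 active means inhibition above the primary screen limit, the mean inhibition of all tested compounds plus 3 SD, cut at about 25% in these data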
RNase T1 counter: RNase T1 inhibition in TPT1 counter-screen | AID 2153 | 2,400 tested, 83% active | RNase T1 cleavage, fluorescence polarization, 1536-well | shares compounds with TPT1 inhibitor | inhibition, % at 5 µM;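 active means inhibition above the solvent-only control well mean plus 3 SD, limit set per screening run, cut at about 23% in these data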;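 further: plate controls were DMSO wells with enzyme for no effect and wells without RNase T1 for full effect; inhibitors block cleavage so intact labeled substrate keeps polarization high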
Target sequence (P00651 whole entry, looked up): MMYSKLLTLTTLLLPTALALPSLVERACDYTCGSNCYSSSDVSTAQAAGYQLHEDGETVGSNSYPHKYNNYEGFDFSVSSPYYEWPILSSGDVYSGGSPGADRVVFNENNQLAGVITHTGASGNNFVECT
Rpn11 confirm: confirmation of human proteasome Rpn11 inhibitors; shares compounds with Rpn11 block; purified human 26S proteasome, Ub4-pepOG fluorescence polarization; proteasome pretreated with epoxomicin; inhibition, % at 20 µM; 1,900 tested, 29% active; AID 602318
MMP-2 counter-1: MMP-2 (human) inhibition counter-screen; shares compounds with Rpn11 block; recombinant MMP-2, FRET peptide cleavage fluorescence; inhibition, % at 20 µM; 1,900 tested, 4% active; AID 602330;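 further: human MMP-2 activated beforehand with APMA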
Thrombin inh: blocks bovine thrombin, flagging nonselective RPN11 hits | bovine thrombin cleavage of Ub4-pepOG, fluorescence polarization | shares compounds with Rpn11 block | 1,900 tested, 13% active | inhibition, % at 20 µM;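 active means mean inhibition at least 40% at 20 µM, or signal 3 deviations below plate average, so some actives read negative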;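 further: plate controls were thrombin with DMSO for no effect and buffer wells lacking thrombin for full effect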
CSN deneddyl val: validation of inhibitors of human CSN-mediated cullin deneddylation; shares compounds with CSN inh; Csn5 deneddylation of SCF-Nedd8OG, fluorescence polarization, 90 min; inhibition, % at 16.6 µM; 540 tested, 62% active; in the data active means inhibition above about 50%;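 further: 0% = DMSO with enzyme and 100% = no enzyme wells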
MMP-2 counter-2: counter-screen for CSN deneddylation inhibitors: human MMP-2 inhibition | shares compounds with CSN inh | recombinant MMP-2, FRET substrate fluorescence, 60 min | inhibition, % at 16.6 µM | 540 tested, 33% active;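 active means corrected plate-normalized z-score of 5 or more, or -5 or less, or inhibition of 15% or more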;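 further: plate controls were DMSO wells with enzyme for no effect and buffer wells lacking MMP-2 for full effect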
Thrombin counter: blocks bovine thrombin in a CSN deneddylation counter-screen; shares compounds with CSN inh; bovine thrombin cleavage of Ub4-pepOG, fluorescence polarization; inhibition, % at 16.6 µM; 540 tested, 49% active; AID 720656;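 active means inhibition at or above a set limit, with a fluorescence interference ratio between 0.5 and a set maximum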
Starred values were filed as active, the others as inactive; i = inactive; . = no result given; + = active, no number. The list is not random: actives were taken first. Their share in the collection is about 1.6%. Unless noted, no stated cut-off is given here; in the data, active means inhibition above about 40%; inactive means the rest.

SMILES	CSN inh	TPT1 inhibitor	PKA-R1A activ	Rpn11 block	PKA-R2B activ	HNF4A DNA FP	TPT1 inh confirm	RNase T1 counter	Rpn11 confirm	MMP-2 counter-1	Thrombin inh	MMP-2 counter-2	Thrombin counter	others
COc1ccc(N=Cc2c(O)n(CC3CCCO3)c(=O)[nH]c2=O)cc1 (stereo unspecified)	0.0	1.4	-6.4	i	-2.5	-2.1	.	.	.	.	.	.	.
CCN(CC)c1ccc(/C=C2\C(=O)NC(=O)N(Cc3ccco3)C2=O)cc1	53.9*	37.8*	-1.8	i	-2.5	4.8	93.1*	111.7*	.	.	.	-6.2	9.3	CSN deneddyl val=85.0*
O=c1[nH]c(=O)n(-c2cccc3ccccc23)c(O)c1/C=N/N1CCCCC1c1cccnc1 (stereo unspecified)	26.9	50.5*	-6.8	+	-0.2	33.4*	67.1*	80.6*	90.1*	25.7	66.7*	.	.
COCCOC(=O)C1=C(N)Oc2c(c(=O)oc3ccccc23)C1c1ccncc1 (stereo unspecified)	0.2	0.7	0.9	i	-5.2	3.3	.	.	.	.	.	.	.
COc1cc(/C=C/c2nc3ccccc3c(=O)n2-c2cccc(O)c2)ccc1O	8.7	33.8*	-10.0	+	-10.8	17.4	50.3*	53.8*	18.7	26.3	18.9	.	.
O=c1[nH]c(=S)[nH]c(O)c1N=Nc1ccc2c(c1)OCCO2	33.5	25.3*	-5.3	+	-3.5	48.2*	35.4*	48.4*	28.9	-6.2	44.9*	.	.
Cn1c(O)c(/C=N/N2CCOCC2)c(=O)n(-c2ccccc2)c1=S	0.7	3.0	-6.1	i	2.3	3.8	.	.	.	.	.	.	.
CCCCN1C(=O)/C(=C/c2ccc(N(C)C)cc2)C(=O)N(Cc2ccco2)C1=O	131.9*	149.6*	-3.8	.	4.0	19.6	109.9*	116.0*	.	.	.	3.7	13.8	CSN deneddyl val=85.8*
CCOC(=O)c1sc(/N=C/c2c(O)n(-c3cccc(C)c3)c(=O)[nH]c2=O)c(C#N)c1C	4.2	17.5	0.7	i	-6.6	1.6	.	.	.	.	.	.	.
COc1ccccc1-n1c(/C=C/c2ccc(O)cc2)nc2ccccc2c1=O	12.0	6.8	-3.0	i	-7.5	7.4	.	.	.	.	.	.	.
Cn1c(O)c(/C=C/C=Nc2ccccc2)c(=O)n(C)c1=S	75.0*	133.7*	-10.2	+	1.8	95.0*	66.6*	74.3*	113.0*	-73.8	active	-100.4*	-1.4
CCN(CC)c1ccc(/C=C2/C(=O)NC(=O)N(CC3CCCO3)C2=O)cc1 (stereo unspecified)	-8.2	-11.9	0.7	i	11.0	-0.6	.	.	.	.	.	.	.
